In ChEMBL document CHEMBL1144297, “Design and synthesis of macrocycles active against vancomycin-resistant enterococci (VRE): the interplay between d-Ala-d-Lac binding and hydrophobic effect” (2005):
In brackets after ≈: the same amount, converted by molar mass. Starred links: 1 amine or outer side, 2 acyl side, 3 side chain; linkers in the order of their positions; H or OH if unused. Positions of bridges follow the written chain, without caps; N, C: chain ends. Non-standard residues stand in square brackets, D forms with d. Residues, ends and D or L forms follow the SMILES beside them. *: point of attachment. X1 = O=C1C[C@@H](C(=O)[*:2])N([*:1])C[C@H]1CS[C@@H]1CN2CCC1CC2; NMePhe(4-NMe2) = CN[C@@H](Cc1ccc(N(C)C)cc1)C(=O)O; Picolinoyl(3-OH) = O=C(c1ncccc1O)*; Phg = N[C@H](C(=O)O)c1ccccc1; dAbu = CC[C@@H](N)C(=O)O

What was measured:
[1] = system: Enterococcus faecium; assay: Minimum inhibitory concentration against vancomycin sensitive Enterococci faecium L568 strain was determined; format: functional
Outline: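 Standard microdilution assay giving the minimum inhibitory concentration. The test organism is strain L568, which is isogenic with L569.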

[2] = system: Enterococcus faecalis; assay: Minimum inhibitory concentration against vancomycin resistant Enterococci faecalis L560 strain was determined; format: functional
Outline: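 Standard microdilution MIC assay against strain L560, which forms an isogenic pair with L559.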

[3] = system: Enterococcus faecium; assay: Minimum inhibitory concentration against vancomycin resistant Enterococci faecium L2215 strain was determined; format: functional
Outline: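 Standard microdilution MIC assay against strain L2215, a Van-A clinical isolate.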

[4] = system: Staphylococcus aureus; assay: Minimum inhibitory concentration against Staphylococcus aureus L613 strain was determined
[5] = system: Enterococcus faecalis; assay: Minimum inhibitory concentration against vancomycin sensitive Enterococci faecalis L559 strain was determined; format: functional
Outline: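 Standard microdilution MIC assay against strain L559, isogenic with L560.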

[6] = Enterococcus faecium, read-out: MIC
[7] = Enterococcus faecalis, read-out: MIC

Compound	MIC [1, 6] [µg/mL]	MIC [2, 7] [µg/mL]	MIC [3, 6] [µg/mL]	MIC [4] [µg/mL]	MIC [5, 7] [µg/mL]	MIC [1] [µg/mL]	MIC [2] [µg/mL]	MIC [3] [µg/mL]	MIC [5] [µg/mL]
CC(=O)N[C@@H]1[C@H](Oc2c3cc4cc2Oc2ccc(cc2Cl)[C@@H](O[C@@H]2O[C@@H](CO)[C@@H](O)[C@H](O)[C@@H]2NC(C)=O)[C@@H]2NC(=O)[C@H](NC(=O)[C@@H]4NC(=O)[C@H]4NC(=O)[C@@H](Cc5ccc(c(Cl)c5)O3)NC(=O)[C@H](N)c3ccc(O)c(c3)Oc3cc(O)cc4c3)c3ccc(O)c(c3)-c3c(O[C@H]4O[C@H](CO)[C@@H](O)[C@@H](O)[C@@H]4O)cc(O)cc3[C@@H](C(=O)O)NC2=O)O[C@@H](CO)[C@@H](O)[C@@H]1O	0.5 (≈ 0.283 µM)	64 (≈ 36.2 µM)	> 128	1 (≈ 0.566 µM)	0.125 (≈ 0.0707 µM)				
CCCCCCCCCCCNC(=O)N[C@@H](C(=O)O)C1NC(=O)[C@H](Cc2ccccc2)NC(=O)[C@H](N)Cc2ccc(c([N+](=O)[O-])c2)Oc2cc1cc(O)c2OC.Cl (some centres not stated)	128	> 128	> 128	> 128	128				
CCCCCCCCCCCC(=O)N[C@@H](C(=O)O)C1NC(=O)[C@H](Cc2ccccc2)NC(=O)[C@H](NC(=O)[C@H](N)CC(C)C)Cc2ccc(c([N+](=O)[O-])c2)Oc2cc1cc(OCc1ccccc1)c2OC.Cl (some centres not stated)	256	4	16	128	8				
COC(=O)[C@@H](C1NC(=O)[C@H](Cc2ccccc2)NC(=O)[C@H](NC(=O)[C@H](N)CC(C)C)Cc2ccc(c([N+](=O)[O-])c2)Oc2cc1cc(OC)c2OC)N(C)C.Cl (some centres not stated)	> 128	128		> 128	128				
CCCCCCCCCCCC(=O)N[C@@H](C(=O)O)C1NC(=O)[C@H](Cc2ccccc2)NC(=O)[C@H](NC(=O)[C@H](N)CC(C)C)Cc2ccc(cc2)Oc2cc1cc(O)c2OC.Cl (some centres not stated)	> 128	128		> 128	128				
COc1c(O)cc2cc1Oc1ccc(cc1[N+](=O)[O-])C[C@@H](NC(=O)[C@H](N)CC(C)C)C(=O)N[C@@H](Cc1ccccc1)C(=O)NC2[C@@H](NC(C)=O)C(=O)O.Cl (some centres not stated)	> 1020			> 1020	> 1020				
CCCCCCCCCCCNC(=O)N[C@@H](C(=O)O)C1NC(=O)[C@H](Cc2ccccc2)NC(=O)[C@H](NC(=O)[C@H](N)CC(C)C)Cc2ccc(c([N+](=O)[O-])c2)Oc2cc1cc(OC1OC(O)C(O)C(O)C1NC(=O)CCCCCCCCCCC)c2OC.Cl (some centres not stated)	256	8	32	> 256	8				
CCCCCCCCCCCC(=O)NC1C(Oc2cc3cc(c2OC)Oc2ccc(cc2[N+](=O)[O-])C[C@@H](NC(=O)[C@H](N)CC(C)C)C(=O)N[C@@H](Cc2ccccc2)C(=O)NC3[C@@H](NC(C)=O)C(=O)O)OC(O)C(O)C1O.Cl (some centres not stated)	> 1020	64	1020	> 1020	64				
COC(=O)[C@H](N)C1NC(=O)[C@H](Cc2ccccc2)NC(=O)[C@H](NC(=O)[C@H](N)CC(C)C)Cc2ccc(c([N+](=O)[O-])c2)Oc2cc1cc(O)c2OC.Cl (some centres not stated)	> 1020	512		> 1020	512				
CCCCCCCCCCCC(=O)N[C@@H](C(=O)O)C1NC(=O)[C@H](Cc2ccccc2)NC(=O)[C@H](NC(=O)[C@H](N)CC(C)C)Cc2ccc(c([N+](=O)[O-])c2)Oc2cc1cc(O)c2OC.Cl (stereo in doubt; 2d)	128	4	8	64	4				
CCCCCCCCCCCC(=O)N[C@@H](C(=O)O)C1NC(=O)[C@H](Cc2ccccc2)NC(=O)[C@H](NC(=O)[C@H](N)CC(C)C)Cc2ccc(c([N+](=O)[O-])c2)Oc2cc1cc(O)c2OC.Cl (stereo in doubt; 2e)						>128	8	16	8
CCN(CC)CCS(=O)(=O)[C@@H]1CCN2C(=O)c3coc(n3)CC(=O)C[C@H](O)/C=C(C)/C=C/CNC(=O)/C=C/[C@@H](C)[C@@H](C(C)C)OC(=O)[C@@H]12.CC[C@H]1NC(=O)[C@@H](NC(=O)c2ncccc2O)[C@@H](C)OC(=O)[C@H](c2ccccc2)NC(=O)[C@@H]2CC(=O)[C@H](CS[C@@H]3CN4CCC3CC4)CN2C(=O)[C@H](Cc2ccc(N(C)C)cc2)N(C)C(=O)[C@@H]2CCCN2C1=O [QUINUPRISTIN/DALFOPRISTIN] ({Picolinoyl(3-OH)}-T[dAbu]P[NMePhe(4-NMe2)][X1][Phg]; ester 1-C)	4	8	4	1	4				
CN[C@H](CC(C)C)C(=O)N[C@H]1C(=O)N[C@@H](CC(N)=O)C(=O)N[C@H]2C(=O)N[C@H]3C(=O)N[C@H](C(=O)N[C@H](C(=O)O)c4cc(O)cc(O)c4-c4cc3ccc4O)[C@H](O)c3ccc(c(Cl)c3)Oc3cc2cc(c3O[C@@H]2O[C@H](CO)[C@@H](O)[C@H](O)[C@H]2O[C@H]2C[C@](C)(N)[C@H](O)[C@H](C)O2)Oc2ccc(cc2Cl)[C@H]1O [VANCOMYCIN]		> 128	> 128		1 (≈ 0.69 µM)				
